The subject of one assay is L1210. Kind of assay: Antiproliferative activity against mouse L1210 cells after 2 days by MTT assay. It is filed as functional, cell-based. The note with it: L1210, 48 h. For orientation: Tetrazolium dyes change colour on reduction, which living cells bring about.
Assay [1] in a line: Antiproliferative activity against human Molt4/C8 cells after 3 days by MTT assay. It is filed as functional, cell-based. The note with it: MOLT-4, 72 h.
Another assay relates to CCRF-CEM. Kind of assay: Antiproliferative activity against human CEM cells after 3 days by MTT assay. In kind it is functional, cell-based. Conditions: 72 h.
The test system of the next assay is HeLa. Kind of assay: Antiproliferative activity against human HeLa cells after 3 days by MTT assay. It is filed as functional, cell-based. The note with it: 72 h. The method in brief:
(§1)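 Monolayers grown in DMEM with 10% FBS, 2 mM L-glutamine, penicillin/streptomycin at 37 °C, 5% CO2. Seeded at 1 × 10⁴ to 3 × 10⁴ cells/mL, then exposed 72 h to five 10-fold dilutions (10⁻⁸ to 10⁻⁴ M) from 0.04 M DMSO stocks, with a solvent control. MTT added for 4 h, formazan dissolved in DMSO, A570 read. Percentage growth taken against time-zero and untreated OD. Quadruplicates in three experiments; IC50 by linear regression.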

For the next assay, the system named is MCF7. Kind of assay: Antiproliferative activity against human MCF7 cells after 3 days by MTT assay. It is filed as functional, cell-based. Conditions: MCF7, 72 h. In a few lines: as §1
The test system of another assay is MIA PaCa-2. Kind of assay: Antiproliferative activity against human MiaPaCa2 cells after 3 days by MTT assay. It is filed as functional, cell-based. The note with it: MIA PaCa-2, 72 h. In a few lines:
as §1

A further assay has as its system SW-620. Kind of assay: Antiproliferative activity against human SW620 cells after 3 days by MTT assay. In kind it is functional, cell-based. The note with it: SW-620, 72 h. In a few lines: as §1
The next assay concerns HepG2. Kind of assay: Antiproliferative activity against human HepG2 cells after 3 days by MTT assay. It is filed as functional, cell-based. Conditions: HepG2, 72 h. The method in brief:
as §1

Assay [2] can be described thus: Cytotoxicity against human WI38 cells after 3 days by MTT assay. It is filed as cell-based. The note with it: WI-38, 72 h. The method in brief: as §1
For assay [3], the system named is Human immunodeficiency virus 1. Kind of assay: Antiviral activity against HIV1 assessed as inhibition of virus-induced cytopathogenicity in CEM cells. In kind it is functional, organism-based. Conditions: Human immunodeficiency virus 1, CCRF-CEM. In a few lines: (§2)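 CEM cell cultures infected with HIV-1 or HIV-2. Virus-induced cytopathicity scored as syncytia formation.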
On the technique in general: Protection from cytopathic effect is a common read-out in antiviral testing.

The test system of assay [4] is Human immunodeficiency virus 2. Kind of assay: Antiviral activity against HIV2 assessed as inhibition of virus-induced cytopathogenicity in CEM cells. Conditions: Human immunodeficiency virus 2, CCRF-CEM. In kind it is functional, organism-based. In a few lines:
as §2

The test system of a further assay is Human alphaherpesvirus 3. Kind of assay: Antiviral activity against Varicella-Zoster virus assessed as inhibition of virus-induced cytopathogenicity in HEL cells. It is filed as functional, organism-based. Conditions: Human alphaherpesvirus 3, HEL.
Another assay deals with Coxsackievirus B4. Kind of assay: Antiviral activity against Coxsackie B4 virus assessed as inhibition of virus-induced cytopathogenicity in HeLa cells. The note with it: Enterovirus B. In kind it is functional, organism-based. In a few lines:
(§3)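 Cytopathicity-reduction assay: Coxsackie B4 virus in HeLa cell cultures; influenza A (H3N2) in MDCK cell cultures. Virus-induced cytopathicity is scored at the time point when untreated virus-exposed cultures reach full cytopathic effect.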

The next assay deals with Influenza A virus H3N2. Kind of assay: Antiviral activity against influenza A virus H3N2 assessed as inhibition of virus-induced cytopathogenicity in MDCK cells. In kind it is functional, organism-based. In a few lines:
as §3

The source of these data is ChEMBL document CHEMBL1150283, “Synthesis, cytostatic and anti-HIV evaluations of the new unsaturated acyclic C-5 pyrimidine nucleoside analogues” (Bioorg Med Chem, 2008).

The structures appear in SMILES notation.

The term IC50 denotes the concentration that gives 50% inhibition. The term EC50 denotes the midpoint of the concentration-response curve. As to `O=C1c2ccccc2C(=O)N1C/C=C/Cn1cc(C#CCCc2ccccc2)c(=O)[nH]c1=O`, the IC50 with L1210 was 44 µM; in assay [1], 39 µM; in the assay on CCRF-CEM, 38 µM; with HeLa it was 29 µM; in the assay on MCF7, 13 µM; with MIA PaCa-2, 27 µM. Moreover, the values for the half-inhibitory concentration (IC50) (in the assay with SW-620; in the assay on HepG2; in assay [2]) were 11 µM, 7.3 µM and 31 µM, respectively. For the same molecule, the EC50 in assay [3] and in assay [4] was at least 10 µM in each case.

On to `CCCCCCCCC#Cc1cn(C/C=C/CN2C(=O)c3ccccc3C2=O)c(=O)[nH]c1=O`, for which the 50% inhibitory concentration (IC50) was over 250 µM in the assay on L1210; over 250 µM in assay [1]; over 250 µM in the assay with CCRF-CEM; over 100 µM in the assay with HeLa; 66 µM with MCF7; over 100 µM in the assay on MIA PaCa-2. For the same molecule, the figures for the concentration for half-maximal inhibition (IC50) (with SW-620; in the assay on HepG2; in assay [2]) were 87 µM, 43 µM and 53 µM, respectively. The concentration for a half-maximal effect (EC50) in [3] and in [4] was over 50 µM throughout.

On to `O=C1c2ccccc2C(=O)N1C/C=C\Cn1cc(C#Cc2ccc(Br)cc2)c(=O)[nH]c1=O`, for which the IC50 in the assay on L1210 was 448 µM; in [1], 89 µM; with CCRF-CEM it was 80 µM; with MCF7, over 100 µM; in the assay on MIA PaCa-2, over 100 µM; with SW-620, over 100 µM. Also, in assay [2], the IC50 came to 47 µM. For the same molecule, the EC50 was 10 µM in assay [3] and over 50 µM in assay [4].

For the molecule `CCCCc1ccc(C#Cc2cn(C/C=C/CN3C(=O)c4ccccc4C3=O)c(=O)[nH]c2=O)cc1`, the IC50 in the assay with L1210 was found to be 42 µM; in assay [1], 29 µM; with CCRF-CEM, 31 µM; with HeLa it was 94 µM; in the assay on MCF7, 44 µM; with MIA PaCa-2, 79 µM. In addition, the values for the IC50 (with SW-620; with HepG2; in assay [2]) were over 100 µM, 9.1 µM and 40 µM, respectively. Further, the EC50 in [3] and in [4] was over 10 µM each time.

Take `CCCCCc1ccc(C#Cc2cn(C/C=C\CN3C(=O)c4ccccc4C3=O)c(=O)[nH]c2=O)cc1`: the 50% inhibitory concentration (IC50) was 28 µM in the assay on L1210; 30 µM in assay [1]; 102 µM with CCRF-CEM; over 100 µM in the assay on HeLa; over 100 µM in the assay on MCF7; over 100 µM in the assay with MIA PaCa-2. Also, the IC50 was over 100 µM in the assay on SW-620, 18 µM with HepG2 and over 100 µM in assay [2]. The EC50 was over 2 µM in [3], over 2 µM in assay [4] and 8.7 µM in the assay on Human alphaherpesvirus 3.

With `O=c1[nH]cc(F)c(=O)[nH]1` [FLUOROURACIL], the IC50 was determined as 0.69 µM in the assay with L1210; 20 µM in [1]; 6.5 µM with MIA PaCa-2; 8.7 µM with SW-620; 9.2 µM with HepG2; 10 µM in assay [2].

In the case of `CCCCCc1ccc(C#Cc2cn(C/C=C/CN3C(=O)c4ccccc4C3=O)c(=O)[nH]c2=O)cc1`, the half-maximal inhibitory concentration (IC50) with L1210 stood at 39 µM; in assay [1] it was 17 µM; in the assay on CCRF-CEM, 23 µM; with HeLa it was 27 µM; with MCF7, 5.6 µM; in the assay on MIA PaCa-2, 26 µM. Also, the results for the half-maximal inhibitory concentration (IC50) (in the assay on SW-620; in the assay with HepG2; in [2]) were 30 µM, 4.3 µM and 25 µM, respectively. For the same molecule, the values for the EC50 (with Coxsackievirus B4; in assay [3]; in assay [4]) were 12 µM, 14 µM and 3.1 µM, respectively.

Regarding `Cc1ccc(C#Cc2cn(C/C=C\CN3C(=O)c4ccccc4C3=O)c(=O)[nH]c2=O)cc1`, the 50% inhibitory concentration (IC50) was 266 µM in [1]; 238 µM in the assay with CCRF-CEM; over 100 µM in the assay on HeLa; over 100 µM in the assay with MCF7; over 100 µM in the assay with MIA PaCa-2; over 100 µM with SW-620. The half-inhibitory concentration (IC50) in the assay on HepG2 was 68 µM; in assay [2] it was over 100 µM. For the same molecule, the figures for the EC50 (in [3]; in assay [4]; in the assay on Influenza A virus H3N2) were over 250 µM, over 250 µM and 20 µM, respectively.

Regarding `CCCCCCCCC#Cc1cn(C/C=C\CN2C(=O)c3ccccc3C2=O)c(=O)[nH]c1=O`, the IC50 in the assay on L1210 worked out at 45 µM; in assay [1], 36 µM; in the assay with CCRF-CEM it was 39 µM; in the assay with HeLa, 59 µM; with MCF7 it was 64 µM; in the assay on MIA PaCa-2, 68 µM. Further, the IC50 in the assay with SW-620 is 67 µM; in assay [2] it was 49 µM. The figures for the EC50 (in assay [3]; in [4]; in the assay with Influenza A virus H3N2) were over 50 µM, over 50 µM and 2.5 µM, respectively.

Take `CCCCC#Cc1cn(C/C=C/CN2C(=O)c3ccccc3C2=O)c(=O)[nH]c1=O`: the IC50 with L1210 was determined as 236 µM; in assay [1], 171 µM; in the assay with CCRF-CEM, 192 µM; in the assay on HeLa, 89 µM; with MCF7 it was 8.8 µM; in the assay with MIA PaCa-2, 77 µM. Also, the values for the IC50 (in the assay with SW-620; in the assay with HepG2; in assay [2]) were over 100 µM, 7.9 µM and 35 µM, respectively. Also, the concentration giving a half-maximal response (EC50) in [3] and in assay [4] was at least 50 µM each time.

In the case of `CCCCCC#Cc1cn(C/C=C/CN2C(=O)c3ccccc3C2=O)c(=O)[nH]c1=O`, the IC50 in the assay with L1210 is over 500 µM; in assay [1], over 500 µM; in the assay on CCRF-CEM, over 500 µM; with HeLa, 91 µM; in the assay with MCF7 it was 44 µM; in the assay with MIA PaCa-2 it was 60 µM. For the same molecule, the half-inhibitory concentration (IC50) in the assay on SW-620 is 58 µM; with HepG2 it was 9 µM; in assay [2], 40 µM. Besides, the 50% effective concentration (EC50) in assay [3] and in assay [4] was over 50 µM throughout.

Regarding `CCCCc1ccc(C#Cc2cn(C/C=C\CN3C(=O)c4ccccc4C3=O)c(=O)[nH]c2=O)cc1`, the half-maximal inhibitory concentration (IC50) in [1] is 31 µM; in the assay with CCRF-CEM, 23 µM; with HeLa, 85 µM; in the assay on MCF7, 43 µM; in the assay on MIA PaCa-2, 56 µM; in the assay on SW-620 it was over 100 µM. The figures for the IC50 (in the assay with HepG2; in assay [2]) were 40 µM and 17 µM, respectively. The EC50 in assay [3] and in [4] was over 10 µM in each case.

As for `O=C1c2ccccc2C(=O)N1C/C=C\Cn1cc(C#CCCc2ccccc2)c(=O)[nH]c1=O`, the concentration for half-maximal inhibition (IC50) is 146 µM in assay [1]; 168 µM with CCRF-CEM; over 100 µM in the assay with HeLa; over 100 µM in the assay with MCF7; over 100 µM in the assay with MIA PaCa-2; over 100 µM in the assay on SW-620. Further, the IC50 (in the assay with HepG2; in assay [2]) was over 100 µM throughout. Also, the concentration for a half-maximal effect (EC50) in assay [3] is 35 µM; in [4] it was at least 50 µM.

Regarding `CCCCCCC#Cc1cn(C/C=C/CN2C(=O)c3ccccc3C2=O)c(=O)[nH]c1=O`, the concentration for half-maximal inhibition (IC50) in the assay with L1210 was 43 µM; in assay [1], 35 µM; in the assay on CCRF-CEM, 28 µM; in the assay on MCF7, 24 µM; with MIA PaCa-2, 30 µM; in the assay with SW-620, 32 µM. Moreover, the results for the IC50 (in the assay on HepG2; in assay [2]) were 14 µM and 40 µM, respectively. Further, the concentration giving a half-maximal response (EC50) in assay [3] and in assay [4] was at least 10 µM in each case.

With `CCCCC#Cc1cn(C/C=C\CN2C(=O)c3ccccc3C2=O)c(=O)[nH]c1=O`, the IC50 in the assay on L1210 was 109 µM; in [1], 41 µM; with CCRF-CEM, 100 µM; with HeLa, 33 µM; in the assay with MCF7, 45 µM; with MIA PaCa-2 it was over 100 µM. For the same molecule, the values for the IC50 (in the assay with SW-620; with HepG2; in assay [2]) were 82 µM, 17 µM and 28 µM, respectively. Besides, the half-maximal effective concentration (EC50) in assay [3] and in assay [4] was at least 50 µM each time.
